Compounds with a hit are over-represented: about 2.3% of the library has one in this group of screens.
Env fusion inh: inhibitors of HIV Env-mediated cell fusion. inhibition, % at 12.3 µM. AID 651610. hit rate 1.1% among 360,000. HeLa-JRFL Env/CEM21 cell fusion, luciferase;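 active = mean replicate inhibition score of at least 50 and every replicate individually at or above 50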;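 note: 0% = plate neutral controls and 100% = maraviroc near 300 nM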
Rtt109 Vps75: blocks Candida albicans Rtt109/Vps75 acetyltransferase activity | AID 540336 | inhibition, % at 34.9 µM | purified Rtt109/Vps75, ThioGlo CoA-SH fluorescence, 4 h | hit rate 0.16% among 330,000 | Q5AAJ8;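 active = inhibition of at least 50% in every replicate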
Target sequence (Q5AAJ8 whole entry, looked up): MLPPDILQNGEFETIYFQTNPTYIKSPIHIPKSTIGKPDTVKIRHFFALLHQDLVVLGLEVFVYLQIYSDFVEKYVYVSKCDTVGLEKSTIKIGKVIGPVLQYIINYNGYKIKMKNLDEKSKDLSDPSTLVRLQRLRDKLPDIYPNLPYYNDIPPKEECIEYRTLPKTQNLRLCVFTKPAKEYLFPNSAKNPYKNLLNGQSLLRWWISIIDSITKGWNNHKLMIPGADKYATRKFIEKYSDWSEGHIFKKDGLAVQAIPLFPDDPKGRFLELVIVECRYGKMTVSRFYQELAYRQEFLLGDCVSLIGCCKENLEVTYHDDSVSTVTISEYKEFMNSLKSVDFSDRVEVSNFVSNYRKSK
N-glyco inh: blocks N-linked glycosylation in D54 reporter cells. reporter increase, % at 12.5 µM. hit rate 0.23% among 360,000. D54 ERlucT glycosylation luciferase reporter, 24 h; percent of 100 nM tunicamycin response;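 active = mean luciferase reporter signal, scaled so untreated is 0 and the glycosylation-blocking control 100, at or above a set limit in every replicate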;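 note: luciferase carries N-glycosylation sites so blocking glycosylation raises the light; 0% = median of neutral control wells and 100% = median of 100 nM tunicamycin wells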
Arrestin-AP2 inh: inhibitors of human beta-arrestin and AP2 interaction. FITC-arrestin peptide / GST-AP2 beads, flow cytometry; AP2 beta2 appendage carries R879A mutation. hit rate 0.31% among 340,000. inhibition, % at 10 µM;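 active = inhibition above a set limit, near 3 SD of compounds lacking own fluorescence, cut at about 54% in these data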;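 note: plate controls were DMSO wells for no effect and 5 µM unlabelled arrestin peptide for full effect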
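System: GST-AP2 R879A glutathione beads. Medium: PBS with 0.05% Tween 20 and 0.1% BSA. Also added: FITC-arrestin peptide, 50 nM. Incubation: 12 min plus 1 h, RT. Measured by: high-throughput flow cytometry of beads, ex 488, em 535 nm. Evaluation: percent drop in bead-associated FITC signal.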
PAX8 reporter: inhibitors of PAX8 transcriptional activity in RMG-I cells. RMG-I TPO-luciferase reporter, SteadyGlo, 24 h. inhibition, % at 12.6 µM. hit rate 1.2% among 360,000;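 active = mean replicate inhibition at least 60% with every replicate also reaching 60%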;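 note: luciferase light reporting Pax8 driven TPO promoter activity; plate controls were median of neutral control wells for no effect and mitoxantrone controls for full effect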
PfHsp90 set2: reduces growth (ATP signal) of yeast expressing P. falciparum Hsp90; inhibition, % at 9.4 µM; AID 504621; S. cerevisiae expressing PfHsp90, BacTiter-Glo ATP, 48 h; yeast lacking PDR1 and PDR3 efflux regulators; hit rate 0.32% among 310,000;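 active = every replicate shows inhibition above about 80%, whatever the replicate mean, limit read from the data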;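 note: 0% = DMSO neutral controls and 100% = 20 µM radicicol positive controls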
The depositor's hits bear a star; [ ] = dose if it differs, or a comment.

How did COc1cc(-c2cc3nc(NCCOc4ccccc4)ccn3n2)cc(OC)c1OC do in these assays?
Env fusion inh: -27; N-glyco inh: 46*; PAX8 reporter: 34

Results for C[C@H](CO)N1C[C@H](C)[C@H](CN(C)C(=O)NC2CCCCC2)Oc2cc(C#Cc3ccc(F)cc3)ccc2S1(=O)=O ?
Env fusion inh: 43[16.7 µM]; PAX8 reporter: 91*

Results for Cc1cc(Sc2nnc(/N=C/N(C)C)s2)c2ccccc2n1 ?
Env fusion inh: 56*; Rtt109 Vps75: 3; N-glyco inh: 15; Arrestin-AP2 inh: 12; PAX8 reporter: 85*; PfHsp90 set2: 18

What do the screens show for `O=c1oc2ccccc2cc1-c1cn2cccnc2n1`?
Env fusion inh: -141; Rtt109 Vps75: 2; N-glyco inh: -12; Arrestin-AP2 inh: -3

Results for CCCCc1c(-c2ccccc2OC)ncn1Cc1ccc(C)cc1 ?
Env fusion inh: 61*; PAX8 reporter: 61*

What do the screens show for `Cc1cc(C(=O)Nc2cccc3c2O[C@H](CN(C)Cc2ccc(Oc4ccccc4)cc2)[C@@H](C)CN([C@H](C)CO)C3=O)n(C)n1`?
Env fusion inh: 16[16.7 µM]; PAX8 reporter: 76*

What do the screens show for `Cc1cc(NC(=O)C(C)SCC(=O)Nc2cc(C(F)(F)F)ccc2N2CCCCC2)no1` (stereo not drawn)?
Env fusion inh: 74*; Rtt109 Vps75: 1; N-glyco inh: -2; Arrestin-AP2 inh: 4; PAX8 reporter: -18; PfHsp90 set2: 29

Results for O=C(NCCC1=CCCCC1)c1ccc(Cl)c(S(=O)(=O)N2CCOCC2)c1 ?
Env fusion inh: 43; Rtt109 Vps75: -1; N-glyco inh: -3; Arrestin-AP2 inh: 12; PAX8 reporter: 3; PfHsp90 set2: 38

How did C[C@@H]1CN([C@@H](C)CO)C(=O)Cc2cc(NS(=O)(=O)c3ccc(Cl)cc3)ccc2O[C@H]1CN(C)Cc1ccc(Cl)c(Cl)c1 do in these assays?
Env fusion inh: 83*[16.7 µM]; PAX8 reporter: 86*

What do the screens show for `Cc1ccc(S(=O)(=O)N(C)C[C@H]2Oc3c(NC(=O)CCCCCC(=O)Nc4ccccc4N)cccc3C(=O)N([C@@H](C)CO)C[C@H]2C)cc1`?
PAX8 reporter: 28

What do the screens show for `O=C(Nc1nc(-c2ccccn2)cs1)c1ncc(Cl)c(Cl)c1Cl`?
Rtt109 Vps75: 9; N-glyco inh: 0; Arrestin-AP2 inh: 9; PfHsp90 set2: 110*

How did O=C(NCCc1c[nH]c2ccccc12)c1cccnc1 do in these assays?
Env fusion inh: -28; Rtt109 Vps75: -4; N-glyco inh: 3; Arrestin-AP2 inh: 2; PAX8 reporter: 71*; PfHsp90 set2: 0

What do the screens show for `C[C@H](CO)N1C[C@H](C)[C@H](CN(C)S(=O)(=O)c2ccc(C(F)(F)F)cc2)OCc2ccccc2-c2c(n(C)c3ccccc23)C1=O`?
PAX8 reporter: 54

What do the screens show for `O=C(/C=C/Sc1ccccc1)c1ccccc1`?
Rtt109 Vps75: 43; N-glyco inh: 33*; Arrestin-AP2 inh: 7; PfHsp90 set2: -50

Results for CC1(C)C2CCC1(C)C(OC(=O)c1ccccc1C(=O)O)C2 (stereo not drawn) ?
Env fusion inh: 1; Rtt109 Vps75: -10; N-glyco inh: 2; Arrestin-AP2 inh: -16; PAX8 reporter: -4; PfHsp90 set2: -92

How did Cc1ccc(S(=O)(=O)N(C)C[C@@H]2OCCCC[C@H](C)Oc3ccc(NC(=O)CCC(F)(F)F)cc3C(=O)N([C@H](C)CO)C[C@H]2C)cc1 do in these assays?
Env fusion inh: 28[16.7 µM]; PAX8 reporter: 34

What do the screens show for `N#CC1=C(N)N2C(=C(C#N)C1c1ccc(Br)cc1)Nc1ccccc12` (stereo not drawn)?
Env fusion inh: 56*; PAX8 reporter: 98*

How did COc1ccc(NC(=O)C2(C)CCN2Cc2ccccc2OC(F)F)cc1OC (stereo not drawn) do in these assays?
Env fusion inh: 71*; N-glyco inh: -2; PAX8 reporter: 20

How did COc1ccc(S(=O)(=O)Nc2ccc3c(c2)CC(=O)N([C@@H](C)CO)C[C@@H](C)[C@@H](CN(C)S(=O)(=O)c2ccc(C)cc2)O3)cc1 do in these assays?
Env fusion inh: 5[16.7 µM]; PAX8 reporter: -12

Compound activity from PubChem.
